In ChEMBL document CHEMBL3044648, “Quantitative structure-activity relationships of monoterpenoid binding activities to the housefly GABA receptor” (2012) one finds Activity and LD50 data, which are given here for 22 molecules.

Assay [1] has as its target T1, GABA receptor subunit (Musca domestica) (UniProt Q75NA5).
T1 sequence (whole entry): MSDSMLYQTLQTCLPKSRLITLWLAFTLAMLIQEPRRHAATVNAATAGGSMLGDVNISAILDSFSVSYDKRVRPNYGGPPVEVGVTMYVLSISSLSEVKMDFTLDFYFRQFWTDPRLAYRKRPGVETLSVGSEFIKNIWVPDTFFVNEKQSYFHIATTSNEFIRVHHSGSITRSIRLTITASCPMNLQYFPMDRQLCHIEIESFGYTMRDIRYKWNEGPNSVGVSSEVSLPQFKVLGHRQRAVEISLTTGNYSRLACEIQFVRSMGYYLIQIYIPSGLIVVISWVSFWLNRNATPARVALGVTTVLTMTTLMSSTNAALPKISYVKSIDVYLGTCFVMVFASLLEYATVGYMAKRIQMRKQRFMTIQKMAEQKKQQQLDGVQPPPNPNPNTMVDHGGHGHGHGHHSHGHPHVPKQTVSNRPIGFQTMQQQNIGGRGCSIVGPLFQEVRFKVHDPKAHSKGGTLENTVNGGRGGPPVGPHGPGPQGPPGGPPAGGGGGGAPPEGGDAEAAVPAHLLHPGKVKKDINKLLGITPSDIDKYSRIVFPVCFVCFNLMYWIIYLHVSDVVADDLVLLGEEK
The experiment in a line: Displacement of [3H]TBOB binding to GABA receptor in Musca domestica (house fly) heads homogenates assessed as [3H]TBOB binding at 500 uM incubated for 90 min by scintillation counting method. A digest of the protocol: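 House fly head membranes (homogenized in 10 mM Tris-HCl pH 7.5 with 0.25 M sucrose, pelleted at 25,000xg, resuspended in 10 mM phosphate pH 7.5 with 300 mM NaCl); 20 µg protein incubated 90 min at 20 °C with 4 nM [³H]-TBOB and 500 µM monoterpenoid; GF/B filtration; nonspecific binding with 100 µM picrotoxin; specific binding as % of untreated; at least three repeats, mean ± SEM.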
On the technique in general: Loss of bound radioactivity is the signal in a displacement assay; it reports binding, not function.

The test system of assay [2] is Musca domestica. The experiment in a line: Toxicity to Musca domestica (house fly) applied to pronotum assessed as compound level per fly causing insect mortality measured after 24 hr. The format is functional.

Each structure is given as a SMILES string.

On to `CC1=CC[C@@H](C(C)(C)O)CC1`, for which the Activity in assay [1] is 95%.

With `Cc1ccc(C(C)C)c(O)c1`, the Activity in assay [1] turned out to be 180%.

`O=C(O)/C=C/c1ccccc1`: in assay [1], the Activity amounted to 101%.

Turning to `CC(C)[C@H]1CC[C@H](C)CC1=O` (relative stereo), the Activity in assay [1] was 86%.

Consider `CC(C)C12CCC(C)(CC1)O2` [1,4-CINEOLE], for which the Activity in assay [1] amounted to 117%. Besides, the LD50 in assay [2] came to 151.7 µg.

As to `CC12CCC(CC1=O)C2(C)C` (stereo not given) [CAMPHOR], the Activity in assay [1] was found to be 70%. Besides, in assay [2], the LD50 is 149.5 µg.

Regarding `Cc1ccc(C(C)C)cc1O` [CARVACROL], the Activity in assay [1] came to 156%. In assay [2], the LD50 amounted to 60.1 µg.

Turning to `CC(C)=CCC[C@@H](C)CC=O` [CITRONELLAL], the Activity in assay [1] came to 92%. Moreover, the LD50 in assay [2] is 46.8 µg.

Consider `CC(C)=CCCC(C)CC(=O)O` (stereo not given) [CITRONELLIC ACID], for which the Activity in assay [1] was found to be 138%. The LD50 in assay [2] stood at 25.2 µg.

As for `C=C(C)[C@H]1CC=C(C)CC1` [D-LIMONENE], the Activity in assay [1] is 86%. Besides, the LD50 in assay [2] stood at 89.4 µg.

For the molecule `CC12CCC(CC1)C(C)(C)O2` [EUCALYPTOL], the Activity in assay [1] came out at 122%. For the same molecule, in assay [2], the LD50 turned out to be 63.2 µg.

For the molecule `C=CCc1ccc(O)c(OC)c1` [EUGENOL], the Activity in assay [1] came out at 88%. Also, in assay [2], the LD50 amounted to 46.4 µg.

On to `C=C(C)C1CCC2(C)OC2C1` (stereo not given) [LIMONENE OXIDE], for which the Activity in assay [1] is 141%. Moreover, the LD50 in assay [2] came to 67.8 µg.

In the case of `C=CC(C)(O)CCC=C(C)C` (stereo not given) [LINALOOL], in assay [1], the Activity was found to be 124%. Besides, the LD50 in assay [2] was found to be 72.3 µg.

`CC1CCC(C(C)C)C(O)C1` (stereo not given) [MENTHOL]: in assay [1], the Activity was determined as 80%. Moreover, the LD50 in assay [2] was 128.9 µg.

On to `COC(=O)c1ccccc1O` [METHYL SALICYLATE], for which, in assay [1], the Activity stood at 103%. Further, in assay [2], the LD50 was found to be 41.2 µg.

Consider `Cc1ccc(C(C)C)cc1` [P-CYMENE], for which, in assay [1], the Activity amounted to 90%. Further, the LD50 in assay [2] is 94.7 µg.

For the molecule `CCC(=O)OCCc1ccccc1` [PHENETHYL PROPIONATE], in assay [1], the Activity was 95%. The LD50 in assay [2] worked out at 66.6 µg.

Turning to `O=Cc1ccc2c(c1)OCO2` [PIPERONAL], the Activity in assay [1] worked out at 93%. For the same molecule, the LD50 in assay [2] turned out to be 36.1 µg.

Regarding `CC(C)=C1CC[C@@H](C)CC1=O` [PULEGONE], the Activity in assay [1] came out at 132%. The LD50 in assay [2] was 92.2 µg.

Turning to `C=CCc1ccc2c(c1)OCO2` [SAFROLE], the Activity in assay [1] worked out at 43%. Moreover, in assay [2], the LD50 is 18.3 µg.

With `COc1cc(C=O)ccc1O` [VANILLIN], the Activity in assay [1] was found to be 82%. Further, in assay [2], the LD50 was above 500 µg.
